The subject of test [1] is CEM-SS. Briefly: Cytotoxicity against human CEM-SS cells assessed as cell growth inhibition. Format: cell-based. The procedure, abridged: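 CEM-SS cells were exposed to compounds at concentrations up to 50 μM, and cytotoxicity was scored as cell growth inhibition.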
The subject of test [2] is Human immunodeficiency virus 1. Briefly: Antiviral activity against HIV1 infected in human H9 cells assessed as protection against virus-induced cytopathic effect by tetrazolium reduction based colorimetric technique. Format: functional, organism-based. In short, it runs like this: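 HIV cytopathicity assay run by a previously reported protocol. Compounds tested at up to 50 μM, with dideoxycytidine as positive control.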

The target of test [3] is Human immunodeficiency virus type 1 reverse transcriptase (Human immunodeficiency virus 1, UniProt Q72547). Briefly: Inhibition of human immunodeficiency virus-1 reverse transcriptase associated RNase H activity using 18-nucleotide 3,-fluorescein-labeled RNA substrate by fluorescence resonance energy transfer assay. The procedure, abridged:
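Inhibition of HIV RT-associated RNase H activity was measured by a previously described method, with β-thujaplicinol as positive control and IC50 as the readout.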

This passage reports IC50 and EC50 results from ChEMBL document CHEMBL3425428, “Sesquiterpenoid tropolone glycosides from Liriosma ovata” (J Nat Prod, 2015).

A value given as a limit tells only on which side of the number the result lay.

In the case of `C=C(C)[C@@H]1CCc2cc(O[C@@H]3O[C@H](COC(=O)CC(C)(O)CC(=O)O)[C@@H](O)[C@H](O)[C@H]3O)c(=O)cc(C)c2C1` (stereo partly specified), the IC50 is greater than 50 µM in test [1] and 34 µM in test [3]. Further, the EC50 entry in test [2] (h9) is recorded as “Not Active”.
With `Cc1cc(=O)c(O[C@@H]2O[C@H](COC(=O)CC(C)(O)CC(=O)O)[C@@H](O)[C@H](O)[C@H]2O)cc2c1C[C@H](C(C)(C)O)CC2` (stereo partly specified), the IC50 in test [1] and in test [3] was greater than 50 µM each time. Also, in test [2] (h9), the concentration giving a half-maximal response (EC50) entry is given as “Not Active”.
On to `CC(C)c1ccc(O)c(=O)c(O)c1` [BETA-THUJAPLICINOL], for which the IC50 in test [1] is 2.3 µM; in test [3], 0.26 µM. Also, in test [2] (h9), the EC50 result is listed as “Not Active”.
In the case of `Nc1ccn([C@H]2CC[C@@H](CO)O2)c(=O)n1` [ZALCITABINE], in test [1], the concentration for half-maximal inhibition (IC50) amounted to 61 µM. For the same compound, the EC50 in test [2] (Human immunodeficiency virus 1, H9, read-out: EC50) came out at 0.079 µM.
